In publication PMC11604526 (Cell Reports Medicine, 2024):
Square brackets hold non-standard residues; d marks the D form. Ends that are not written are not given here. Dmt = Cc1cc(O)cc(C)c1C[C@H](N)C(=O)O; Cha = N[C@@H](CC1CCCCC1)C(=O)O

How the values were obtained:
[1] = system: mice with photothrombotic stroke; test: Motor function; type: in vivo, mouse
How it was run: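 Photothrombotic stroke was induced with rose bengal, holding body temperature at 37 ± 0.5°C. For grid walking, each mouse walked freely for 5 min on a wire grid 50 cm high. For the cylinder task, mice explored a clear cylinder (15 cm tall, 10 cm diameter) for 5 min, and only rears with both forelimbs clearly visible were timed. Tests ran 7 days before stroke and at set days after stroke.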

GAT-1 [2] = test: 3H-GABA uptake in HEK293 cells overexpressing GAT-1; type: cell-based; conditions: 100 nM; compared with Tat-Synt1A251-265mut (100 nM); n = 5
How it was run: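 HEK293 cells were kept in MEM with 10% FBS and transduced with lentiviral GAT-1-EGFP. These GAT-1-overexpressing cells were incubated with peptide (100 nM), or with the mutant control peptide at the same concentration, before 3H-GABA uptake was measured.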

GAT-1 [3] = test: GAT-1 level and membrane fraction; type: cell-based; conditions: 100 nM; compared with Tat-Synt1A251-265mut; n = 5
How it was run: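 HEK293 cells lentivirally expressing GAT-1-EGFP were exposed to peptide at 100 nM. Cells were permeabilised in Extraction Buffer 1 and spun at 1000 ×g for 5 min to split cytosol from membranes. Integral membrane proteins were extracted from the pellet in Extraction Buffer 2B and taken straight to western blot. β-Actin, a cytosolic marker, served to check membrane-fraction purity.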

[4] = system: extracellular GABA ([GABA]o); test: Extracellular GABA in peri-infarct cortex; type: in vivo, mouse; conditions: microinjection 0.2 pmol/d days 5-7 after stroke; day 8 after stroke; microdialysis; n = 6
How it was run: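 A CMA7 microdialysis probe was placed in peri-infarct cortex (AP 0, ML −0.65, DV −1.5 mm from bregma). It was perfused at 1 μL/min with bicarbonate-buffered saline containing 10 mM glucose. Dialysate was collected in 20-min fractions over 2 h, and the second fraction was analysed. GABA was measured by ELISA (activator, 37°C for 15 min in the dark, stop solution, A450).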

[5] = system: layer 5 peri-infarct pyramidal neurons; test: Whole-cell recordings in acute brain slices from treated mice; type: in vivo, mouse
Synt1A-SNAP-25 complex = test: Co-IP of Synt1A-SNAP-25 complex in peri-infarct cortex; type: in vivo, mouse; conditions: microinjection 0.2 pmol/d days 5-7 after stroke; day 8; n = 5
How it was run: (§1)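 Photothrombotic stroke was induced with rose bengal. Peptide was infused into the peri-infarct cortex through a 33-gauge injector in a guide cannula implanted in the infarct core (AP 0, ML −1.5, DV −1.0 mm from bregma). Dissected tissue was lysed 30 min in ice-cold RIPA and spun at 12,000 ×g for 15 min at 4°C. Lysates were precleared 1 h at 4°C with protein G magnetic beads before co-IP.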

Synt1A-VAMP-2 complex = test: Co-IP of Synt1A-VAMP-2 complex in peri-infarct cortex; type: in vivo, mouse; conditions: microinjection 0.2 pmol/d days 5-7 after stroke; day 8; n = 5
How it was run: as §1

[6] = system: SNARE complex (Synt1A, SNAP-25, VAMP-2); test: SNARE complex and monomer levels in synaptosomes; type: in vivo, mouse; conditions: 0.2 pmol/d days 5-7 after stroke, day 8
How it was run: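 Peri-infarct tissue was homogenised at 4°C in 320 mM sucrose, 1 mM NaHCO3, 1 mM MgCl2 and 0.5 mM CaCl2. The homogenate was spun at 500 ×g for 2 min, and the supernatant at 10,100 ×g for 10 min. The pellet was resuspended in 0.32 M sucrose, layered on 0.8 M sucrose and spun at 9100 ×g for 15 min. The 0.8 M fraction was pelleted at 12,000 ×g for 15 min and taken up in SDS lysis buffer.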

peri-infarct cortex = test: In vivo LFP and spike recording in peri-infarct cortex; design: species or system mouse; conditions: infused days 5-11 after stroke; recorded day 12
How it was run: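 Spike-firing time histograms were built by counting spikes in sequential 1 s bins. Movement-related change was expressed as ((firing events during movement − firing events during stillness)/firing events during stillness) × 100.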

[7] = system: midline-crossing BDA+ fibers, C7 spinal cord; test: BDA tract tracing, axonal sprouting; type: in vivo, mouse; conditions: treatment days 5-11 after stroke; BDA day 34, staining day 48; n = 6
How it was run: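 Contralateral cortex injected at two sites with 10% biotinylated dextran amine on day 34 after stroke. Fourteen days later, mice were transcardially perfused with ice-cold saline, then 4% PFA. Transverse cervical spinal cord and coronal brain sections were cut at 40 μm. BDA+ axons were labelled with streptavidin-Cy3 (1:500). Analysis was blinded.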

GAT-1 and Synt1A = GAT-1 and Synt1A total levels and membrane fractions in cultured neurons; type: cell-based, mouse; conditions: GSNO 50 μM for 6 h; n = 5
How it was run: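 Primary cortical neurons from E16 mice were grown on poly-L-ornithine in Neurobasal with 2% B27. For membrane fractions, cells were permeabilized in extraction buffer 1 and spun at 1000 ×g for 5 min; the pellet was resuspended in buffer 2B to extract integral membrane proteins. β-Actin was checked to confirm fraction purity. Western blots used anti-GAT-1 and anti-syntaxin1A (both 1:4000) and anti-Na+-K+-ATPase (1:1000).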

GAT-1-Synt1A interaction = GAT-1-Synt1A interaction (Mus musculus, UniProt P31648); test: Synt1A-GAT-1 uncoupling activities of ZLQ series of compounds; conditions: Figures S4A/S4B; n = 3
[8] = 0.2 pmol/d days 5-7 after stroke, recorded day 8
[9] = compared with Tat-Synt1A251-265mut-treated mice
[10] = compared with sham and Tat-Synt1A251-265mut-treated mice with stroke

Molecule: Tat-TKKAVKYQSKARRKK [Tat-Synt1A251-265]
- motor functions of sham-operated mice ([1]; peptide microinjection, sham-operated mice): had no effect on motor functions of sham-operated mice
- 3H-GABA uptake, HEK293 cells overexpressing GAT-1 (GAT-1 [2]): did not affect
- expression of GAT-1, HEK293 cells overexpressing GAT-1 (GAT-1 [3]): did not affect
- membrane distribution of GAT-1, HEK293 cells overexpressing GAT-1 (GAT-1 [3]): did not affect
- stroke-induced increase in [GABA]o in the peri-infarct cortex [4]: reversed stroke-induced increase in [GABA]o
- mEPSCs, sham-operated mice ([5]; 0.2 pmol/d): had no effect on sham-operated mice
- mIPSCs, sham-operated mice ([5]; 0.2 pmol/d): had no effect on sham-operated mice
- tonic GABA currents (Itonic), sham-operated mice ([5]; 0.2 pmol/d days 5-7, recorded day 8): had no effect on sham-operated mice
- effect of stroke on Itonic, GAT-1 CKO mice with stroke [5, 8]: rather than that in GAT-1 CKO mice with stroke
- effect of stroke on Itonic, WT mice with stroke [5, 8]: reversed the effect of stroke on Itonic
- mEPSC frequency, mice with stroke ([5]; 0.2 pmol/d, day 8 after stroke): reversed stroke-induced decrease in mEPSC frequency
- mIPSC frequency, mice with stroke ([5]; 0.2 pmol/d, day 8 after stroke): reversed the stroke-induced decrease in mIPSC frequency
- sEPSC amplitude, mice with stroke [5, 9]: but not amplitude
- sEPSC frequency, mice with stroke [5, 9]: significantly increased sEPSC frequency
- sIPSC amplitude, mice with stroke [5, 10]: but not amplitude
- sIPSC frequency, mice with stroke [5, 10]: significantly increased sIPSC frequency
- sEPSCs, sham-operated mice ([5]; mouse, in vivo): had no effect on sEPSCs
- sIPSCs, sham-operated mice ([5]; mouse, in vivo): had no effect on sIPSCs of sham-operated mice
- stroke-induced decrease in Synt1A-SNAP-25 complex (Synt1A-SNAP-25 complex): reversed stroke-induced decreases
- stroke-induced decrease in Synt1A-VAMP-2 complex (Synt1A-VAMP-2 complex): reversed stroke-induced decreases
- Synt1A, SNAP-25, or VAMP-2 monomer (synaptosomes) [6]: did not affect
- stroke-induced decreases in SNARE complexes (synaptosomes) ([6]; n = 5-6): reversed stroke-induced decreases in SNARE complexes
- LFP power in delta (1-3 Hz) and theta (4-12 Hz) oscillations (peri-infarct cortex): significantly enhanced
- effects on cortical oscillations in GAT-1 CKO mice (peri-infarct cortex): disappeared in GAT-1 CKO mice
- movement-related spike firing rates, WT mice (peri-infarct cortex): reversed stroke-induced decrease in spike firing rates
- number of BDA+ fibers crossing the midline into the denervated spinal cord at the C7 level [7]: significantly increased the number of BDA^+ fibers crossing the midline

Molecule: N[C@@H](CCC(=O)N[C@@H](CSN=O)C(=O)NCC(=O)O)C(=O)O [GSNO]
- membrane contents of GAT-1 and Synt1A in cultured neurons (GAT-1 and Synt1A): significantly increased membrane contents of GAT-1 and Synt1A
- total levels of GAT-1 and Synt1A in cultured neurons (GAT-1 and Synt1A): had no effects on the total levels of GAT-1 and Synt1A

Molecule: [dR][Dmt][Cha][dK][dR]-NH2 (N-terminus assumed; SMILES Cc1cc(O)cc(C)c1C[C@H](NC(=O)[C@H](N)CCCNC(=N)N)C(=O)N[C@@H](CC1CCCCC1)C(=O)N[C@H](CCCCN)C(=O)N[C@H](CCCNC(=N)N)C(N)=O) [ZLQ-3]
- impairment of motor functions, intranasal 5 mg/kg ([1]; 5 mg/kg intranasally days 5-11 after stroke, test day 12): attenuated the impairment of motor functions
- GAT-1-Synt1A uncoupling activity among the ZLQ series (GAT-1-Synt1A interaction): most potent GAT-1-Synt1A uncoupling activity
